# According to the M2OR odorant receptor database:
# How the values were obtained:
# Conditions in all cases: stereoisomer not certain
# UniProt Q8VGV7 = molecular target: T1, UniProt Q8VGV7
# T1 sequence (whole entry): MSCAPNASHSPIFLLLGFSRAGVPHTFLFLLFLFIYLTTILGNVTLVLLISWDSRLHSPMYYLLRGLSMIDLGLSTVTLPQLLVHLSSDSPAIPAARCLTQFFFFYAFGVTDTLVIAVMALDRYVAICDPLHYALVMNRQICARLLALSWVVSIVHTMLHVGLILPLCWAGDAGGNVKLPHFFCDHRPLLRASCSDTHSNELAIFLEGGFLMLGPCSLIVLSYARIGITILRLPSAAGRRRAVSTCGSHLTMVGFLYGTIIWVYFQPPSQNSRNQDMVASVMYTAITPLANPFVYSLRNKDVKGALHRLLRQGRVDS
# In short: (§1)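 Whether a receptor–molecule pair is responsive (active) rests on the original authors' judgment that its measured signal was statistically different from baseline. Pairs without that judgment are non-responsive (inactive). Sources used varied assay methods, commonly transient luciferase assays in mammalian cell lines.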
# UniProt Q8VGX3 = molecular target: T2, UniProt Q8VGX3
# T2 sequence (whole entry): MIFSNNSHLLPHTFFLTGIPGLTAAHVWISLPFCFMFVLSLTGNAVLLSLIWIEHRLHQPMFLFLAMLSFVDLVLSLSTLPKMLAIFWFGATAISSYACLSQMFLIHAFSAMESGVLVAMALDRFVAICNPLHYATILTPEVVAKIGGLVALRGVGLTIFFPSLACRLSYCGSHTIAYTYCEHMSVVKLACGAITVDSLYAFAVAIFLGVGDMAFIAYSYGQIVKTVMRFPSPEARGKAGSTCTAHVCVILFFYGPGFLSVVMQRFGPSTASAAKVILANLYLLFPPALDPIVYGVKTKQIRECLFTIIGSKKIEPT
# In short: as §1
# UniProt Q8VGX5 = molecular target: T3, UniProt Q8VGX5
# T3 sequence (whole entry): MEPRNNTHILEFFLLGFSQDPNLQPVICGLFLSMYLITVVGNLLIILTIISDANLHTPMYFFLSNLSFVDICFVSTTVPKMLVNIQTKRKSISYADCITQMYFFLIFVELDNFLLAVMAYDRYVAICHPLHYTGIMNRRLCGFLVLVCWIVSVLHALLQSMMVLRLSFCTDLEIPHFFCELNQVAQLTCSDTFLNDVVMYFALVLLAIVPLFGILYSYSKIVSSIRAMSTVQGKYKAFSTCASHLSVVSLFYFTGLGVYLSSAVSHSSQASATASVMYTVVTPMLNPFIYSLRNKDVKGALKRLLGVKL
# In short: as §1
# UniProt Q8VGX8 = molecular target: T4, UniProt Q8VGX8
# T4 sequence (whole entry): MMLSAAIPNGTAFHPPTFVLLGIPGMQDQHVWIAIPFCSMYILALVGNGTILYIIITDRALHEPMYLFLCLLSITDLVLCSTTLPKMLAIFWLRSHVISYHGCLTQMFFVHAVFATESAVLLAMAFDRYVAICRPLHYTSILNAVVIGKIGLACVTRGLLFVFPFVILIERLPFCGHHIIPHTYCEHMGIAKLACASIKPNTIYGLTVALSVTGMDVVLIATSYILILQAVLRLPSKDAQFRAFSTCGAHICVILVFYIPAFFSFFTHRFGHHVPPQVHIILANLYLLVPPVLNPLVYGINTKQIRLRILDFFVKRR
# In short: as §1
# UniProt Q8VGY6 = molecular target: T5, UniProt Q8VGY6
# T5 sequence (whole entry): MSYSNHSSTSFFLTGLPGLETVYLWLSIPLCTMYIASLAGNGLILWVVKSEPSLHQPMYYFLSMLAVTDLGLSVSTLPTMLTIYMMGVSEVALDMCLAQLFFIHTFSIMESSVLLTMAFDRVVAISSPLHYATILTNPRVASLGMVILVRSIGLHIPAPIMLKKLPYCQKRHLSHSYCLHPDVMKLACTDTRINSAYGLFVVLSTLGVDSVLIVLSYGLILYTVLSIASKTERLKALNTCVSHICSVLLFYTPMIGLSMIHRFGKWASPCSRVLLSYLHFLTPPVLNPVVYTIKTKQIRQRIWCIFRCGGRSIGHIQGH
# In short: as §1
# UniProt Q8VGZ2 = molecular target: T6, UniProt Q8VGZ2
# T6 sequence (whole entry): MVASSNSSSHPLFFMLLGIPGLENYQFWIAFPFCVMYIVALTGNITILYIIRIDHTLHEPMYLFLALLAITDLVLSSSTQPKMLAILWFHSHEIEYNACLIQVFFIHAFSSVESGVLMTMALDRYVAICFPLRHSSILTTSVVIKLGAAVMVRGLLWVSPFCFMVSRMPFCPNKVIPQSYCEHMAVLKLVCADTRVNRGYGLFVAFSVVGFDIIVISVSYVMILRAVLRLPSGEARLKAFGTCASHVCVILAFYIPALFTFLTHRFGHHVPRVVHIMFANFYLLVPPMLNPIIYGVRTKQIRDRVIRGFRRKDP
# In short: as §1
# UniProt Q8VGZ7 = molecular target: T7, UniProt Q8VGZ7
# T7 sequence (whole entry): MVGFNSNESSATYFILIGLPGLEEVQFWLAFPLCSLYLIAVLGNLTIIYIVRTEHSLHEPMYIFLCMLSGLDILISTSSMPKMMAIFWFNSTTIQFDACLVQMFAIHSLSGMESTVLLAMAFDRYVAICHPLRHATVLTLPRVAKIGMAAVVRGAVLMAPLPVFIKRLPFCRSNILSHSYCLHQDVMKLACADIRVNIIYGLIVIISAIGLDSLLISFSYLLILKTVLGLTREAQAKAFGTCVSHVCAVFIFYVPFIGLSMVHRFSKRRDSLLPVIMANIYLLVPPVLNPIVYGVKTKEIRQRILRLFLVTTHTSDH
# In short: as §1
# UniProt Q8VH10 = molecular target: T8, UniProt Q8VH10
# T8 sequence (whole entry): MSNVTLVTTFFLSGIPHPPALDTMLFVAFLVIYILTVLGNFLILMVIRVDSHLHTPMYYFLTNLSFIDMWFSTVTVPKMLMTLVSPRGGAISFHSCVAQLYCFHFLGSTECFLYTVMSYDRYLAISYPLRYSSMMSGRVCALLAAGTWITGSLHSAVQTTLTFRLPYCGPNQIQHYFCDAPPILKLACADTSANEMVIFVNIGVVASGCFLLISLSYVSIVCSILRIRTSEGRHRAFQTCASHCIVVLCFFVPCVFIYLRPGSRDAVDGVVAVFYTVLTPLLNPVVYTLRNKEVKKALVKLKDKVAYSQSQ
# In short: as §1
# UniProt Q8VH16 = molecular target: T9, UniProt Q8VH16
# T9 sequence (whole entry): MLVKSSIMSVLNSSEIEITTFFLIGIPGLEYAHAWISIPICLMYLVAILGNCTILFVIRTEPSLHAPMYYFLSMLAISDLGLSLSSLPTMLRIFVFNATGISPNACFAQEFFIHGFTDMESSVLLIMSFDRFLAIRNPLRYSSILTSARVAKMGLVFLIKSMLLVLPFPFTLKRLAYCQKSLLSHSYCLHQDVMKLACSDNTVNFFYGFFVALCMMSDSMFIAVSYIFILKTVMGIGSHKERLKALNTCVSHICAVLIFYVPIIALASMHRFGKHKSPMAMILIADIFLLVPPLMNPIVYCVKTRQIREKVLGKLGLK
# In short: as §1
# UniProt Q8VH20 = molecular target: T10, UniProt Q8VH20
# T10 sequence (whole entry): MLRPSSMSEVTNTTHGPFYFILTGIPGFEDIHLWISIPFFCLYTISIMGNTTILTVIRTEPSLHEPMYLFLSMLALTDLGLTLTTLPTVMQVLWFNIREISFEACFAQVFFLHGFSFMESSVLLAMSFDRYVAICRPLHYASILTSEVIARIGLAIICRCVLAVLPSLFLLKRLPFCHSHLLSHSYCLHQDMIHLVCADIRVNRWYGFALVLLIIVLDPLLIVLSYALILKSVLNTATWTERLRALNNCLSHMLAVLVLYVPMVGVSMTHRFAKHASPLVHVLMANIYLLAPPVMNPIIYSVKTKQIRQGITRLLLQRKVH
# In short: as §1
# 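Note: active if original authors judged signal statistically different from baseline.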
structure (smiles),measurement,setting,value
C=CCOC(=O)Cc1ccccc1,odorant receptor agonist call,UniProt Q8VGV7,inactive
same,odorant receptor agonist call,UniProt Q8VGX3,inactive
same,odorant receptor agonist call,UniProt Q8VGX5,active
same,odorant receptor agonist call,UniProt Q8VGX8,inactive
same,odorant receptor agonist call,UniProt Q8VGY6,inactive
same,odorant receptor agonist call,UniProt Q8VGZ2,inactive
same,odorant receptor agonist call,UniProt Q8VGZ7,inactive
same,odorant receptor agonist call,UniProt Q8VH10,active
same,odorant receptor agonist call,UniProt Q8VH16,inactive
same,odorant receptor agonist call,UniProt Q8VH20,inactive
